This is a sample that favours compounds with a hit; in the whole collection about 1.8% have one here.
PTPN22 inh 2: blocks human PTPN22 phosphatase activity; inhibition, % at 2 µM; recombinant LYP catalytic domain, DiFMUP fluorescence; hit rate 0.21% among 96,000; Q9Y2R2;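 active = inhibition at 2 µM at or above a set limit, the screen mean plus 3 SD, cut at about 24% in these data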
EphB4 ephrin blk: EphB4-ephrin-B2 interaction antagonism. P54760. inhibition, % at 7 µM. EphB4 LBD / TNYL-RAW-Alexa532 peptide, fluorescence polarization. hit rate 0.15% among 97,000;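 active = inhibition above the screen-wide mean inhibition plus 3 SD, cut at about 15% in these data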
Plk1 PBD FP: blocks phosphopeptide binding to human Plk1 polo box domain; P53350; inhibition, %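 (tested at about 20 µM)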; hit rate 0.13% among 97,000; AID 693; Plk1 PBD phosphopeptide binding, fluorescence polarization; in the data active = inhibition above about 34%, passing the limit was not always enough
Target sequence (P53350 whole entry, looked up, the tested form may be a part): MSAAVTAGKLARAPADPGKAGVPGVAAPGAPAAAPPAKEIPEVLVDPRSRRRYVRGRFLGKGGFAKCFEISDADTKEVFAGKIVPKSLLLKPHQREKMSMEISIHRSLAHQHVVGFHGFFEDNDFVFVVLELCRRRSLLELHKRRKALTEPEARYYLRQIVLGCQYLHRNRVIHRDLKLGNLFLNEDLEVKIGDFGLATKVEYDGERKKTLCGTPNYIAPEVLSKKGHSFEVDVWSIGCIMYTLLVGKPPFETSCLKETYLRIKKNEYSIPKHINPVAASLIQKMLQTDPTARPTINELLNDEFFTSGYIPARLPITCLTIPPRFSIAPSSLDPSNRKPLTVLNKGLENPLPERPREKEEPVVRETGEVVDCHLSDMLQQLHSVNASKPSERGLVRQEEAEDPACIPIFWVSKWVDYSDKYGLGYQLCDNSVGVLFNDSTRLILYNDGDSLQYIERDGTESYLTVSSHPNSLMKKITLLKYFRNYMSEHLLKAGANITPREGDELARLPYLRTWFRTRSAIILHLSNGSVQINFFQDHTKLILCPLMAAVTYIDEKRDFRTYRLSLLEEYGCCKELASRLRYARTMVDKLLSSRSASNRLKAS
Rev-RRE block: disrupts HIV-1 Rev binding to RRE RNA; P05866; Rev peptide-RRE RNA binding, FRET; inhibition, % at 8 µM; hit rate 0.79% among 97,000; AID 704;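 active = inhibition above the screen-wide mean plus 3 SD, cut at about 35% in these data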
Target sequence (P05866 whole entry, looked up): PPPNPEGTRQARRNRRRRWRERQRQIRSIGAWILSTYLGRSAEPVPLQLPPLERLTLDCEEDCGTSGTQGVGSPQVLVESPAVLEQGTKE
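assay system = Cy5-tagged RRE RNA duplex with fluorescein-tagged Rev peptide | incubation = 5 + 15 min at 25 °C | also added = labelled Rev peptide | measure = % inhibition of FRET ratio versus controls | benchmarks = DMSO wells as 0% and neomycin B wells as 100% inhibition | measured by = FRET fluorescence readout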
PTPN22 act: activators of human LYP (PTPN22) phosphatase | hit rate 0.11% among 96,000 | activation, % at 2 µM | recombinant LYP, DiFMUP fluorescence; 0 = plate median, 100 = signal doubled | AID 697;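 active = activation at 2 µM above a set limit, the mean plus 5 SD, cut at about 37% in these data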
PLK1 kinase inh: PLK1 (human) kinase inhibition | recombinant PLK1 kinase, TR-FRET peptide phosphorylation | inhibition, % at 10 µM | hit rate 0.53% among 97,000 | AID 619;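 active = inhibition of 50% or more in the single-concentration screen; inactive = inhibition below 50%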
PLK1 inh conf: PLK1 (human) kinase inhibition, confirmed; shares compounds with PLK1 kinase inh; recombinant PLK1 kinase, TR-FRET peptide phosphorylation; inhibition, % at 10 µM; hit rate 20% among 210;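 active = inhibition at or above 50% in each of two repeat confirmation tests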
TR-FRET interf: interferes with the Plk1 assay readout, not true inhibition | shares compounds with PLK1 kinase inh | Plk1 TR-FRET assay interference, compound added post-reaction | inhibition (interference), % at 10 µM | 210 tested, under 10 active | AID 756;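 active = both duplicate runs show 50% or greater inhibition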
Large screens that a line does not name were inactive (follow-up assays come after a bar, where shown).

Cc1ccc(N(CC(=O)Nc2ccc(C)cc2C)S(=O)(=O)N2CCCC2)cc1	PLK1 kinase inh 87.9 | PLK1 inh conf inactive | TR-FRET interf inactive
Cc1c(C(=O)OC(C)C)sc2nc[nH]c(=O)c12	PLK1 kinase inh 76.5 | PLK1 inh conf 68.8 | TR-FRET interf inactive
Cc1ccc(C)c(N(CC(=O)NC2CCCCC2)C(=O)CCC(=O)Nc2ccccn2)c1	none
C=CCNC(=O)c1nn2cccnc2c1Cl	PLK1 kinase inh 130.2 | PLK1 inh conf inactive | TR-FRET interf inactive
O=C(NCC(c1cccnc1)N1CCN(c2ccc(F)cc2)CC1)c1ccc(F)cc1 (stereo not drawn)	none
O=C(c1ccco1)N1CCN=C1SCc1ccccc1F	PLK1 kinase inh 78.1 (no result: PTPN22 inh 2, PTPN22 act) | PLK1 inh conf inactive | TR-FRET interf inactive
Cc1ccc(/C(O)=C2/C(=O)C(=O)N(CCN3CCOCC3)C2c2cccs2)cc1 (stereo not drawn)	none
O=c1cc(N2CCOCC2)[nH]c(=O)n1-c1ccc(Cl)cc1	PLK1 kinase inh 73.8 (no result: PTPN22 inh 2, PTPN22 act) | PLK1 inh conf inactive | TR-FRET interf inactive
Cc1cccc(Cn2c(N3CCc4ccccc4C3)nc3c2c(=O)[nH]c(=O)n3C)c1	none
CC(=O)N1CCc2cc(C(=O)CN3CCN(C(=O)c4ccco4)CC3)ccc21	PLK1 kinase inh 70.5 (no result: PTPN22 inh 2, PTPN22 act) | PLK1 inh conf inactive | TR-FRET interf inactive
COc1ccc(C2CC(c3ccc(Cl)cc3)Nc3nc(NC(=O)c4ccco4)nn32)cc1 (stereo not drawn)	none
COCCn1c(SC)nnc1-c1c[nH]c2ccccc12	PLK1 kinase inh 72.8 (no result: PTPN22 inh 2, PTPN22 act) | PLK1 inh conf inactive | TR-FRET interf inactive
Cc1cc2c(ccc3[nH]onc32)n1	PLK1 kinase inh 71.7 | PLK1 inh conf inactive | TR-FRET interf inactive
O=C(/C=C/c1ccccc1)N1CCN(c2cccc(Cl)n2)CC1	none
Cc1ccc(Nc2ncnc3nc[nH]c23)cc1Cl	PLK1 kinase inh 76.2 | PLK1 inh conf inactive | TR-FRET interf inactive
COc1ccc(OC)c(C(=O)CSc2nnc(Cc3cccs3)n2CCc2ccccc2)c1	none
CN1CCc2c(sc(N)c2C(N)=O)C1	none
COC(=O)c1sc2nc[nH]c(=O)c2c1C	PLK1 kinase inh 74.0 | PLK1 inh conf 71.4 | TR-FRET interf inactive
CC1CCN(c2ccccc2N)CC1	none
CCn1c(SCc2nc(-c3cccs3)no2)nnc1-c1c[nH]c2ccccc12	none
Cn1cccc1C(=O)Nc1nc(-c2ccccn2)cs1	none
CCOCCn1c(CN(Cc2ccccc2)Cc2ccccc2)nc2c1c(=O)n(C)c(=O)n2C	PLK1 kinase inh 72.0 (no result: PTPN22 inh 2, PTPN22 act) | PLK1 inh conf inactive | TR-FRET interf inactive
Clc1ccccc1-c1nc(-c2cccnc2)no1	none
COc1ccc(C2NC(=S)NC3=C2CCc2cc(OC)ccc23)cc1 (stereo not drawn)	none
CCOC(=O)C1=C(CSc2nc3c(cc2C#N)CN(C)CC3)OC(N)=C(C#N)C1c1ccc(Cl)cc1 (stereo not drawn)	Rev-RRE block 58.1, PLK1 kinase inh 116.1 | PLK1 inh conf inactive | TR-FRET interf inactive
CC(Oc1ccc(Cl)cc1Cl)C(=O)NCCCN1CCOCC1 (stereo not drawn)	PLK1 kinase inh 73.7 (no result: PTPN22 inh 2, PTPN22 act) | PLK1 inh conf inactive | TR-FRET interf inactive
Cc1cccc(-n2ncc3c(NCCc4ccc(S(N)(=O)=O)cc4)ncnc32)c1	PLK1 kinase inh 71.3 (no result: PTPN22 inh 2, PTPN22 act) | PLK1 inh conf inactive | TR-FRET interf inactive
COc1ccc(-c2cc(CCCC(=O)NCc3ccccn3)no2)cc1	none
CCOC(=O)/C(=C\Nc1ccccc1C(F)(F)F)Sc1ncc(C(F)(F)F)cc1Cl	none
CC(=O)N1CCc2cc(C(=O)CN3CCC(C)CC3)ccc21	PLK1 kinase inh 82.3 (no result: PTPN22 inh 2, PTPN22 act) | PLK1 inh conf inactive | TR-FRET interf inactive
Cc1ccccc1Nc1c(N)c(=O)oc2ccccc12	none
O=C(Nc1cc(Oc2ccccc2)cc([N+](=O)[O-])c1)C12CC3CC(C1)CC(n1cnc(Cl)n1)(C3)C2	none
O=c1[nH]cnc2sc(-c3ccccc3)cc12	PLK1 kinase inh 78.4 | PLK1 inh conf 68.4 | TR-FRET interf inactive
O=C(O)C1CCCCC1C(=O)NCc1cn2ccccc2n1 (stereo not drawn)	PLK1 kinase inh 70.9 (no result: PTPN22 inh 2, PTPN22 act) | PLK1 inh conf inactive | TR-FRET interf inactive
CCCC1CC(C)(c2csc(Nc3ccc(OCC)cc3)n2)OC1=O (stereo not drawn)	none
Cc1oc(-c2ccc(Cl)cc2)nc1CN1CCCC(C(=O)NCCCN2CCCC2=O)C1 (stereo not drawn)	PLK1 kinase inh 73.1 (no result: PTPN22 inh 2, PTPN22 act) | PLK1 inh conf inactive | TR-FRET interf inactive
CS(=O)(=O)N(CC(=O)NCc1ccncc1)Cc1ccc(Cl)cc1	none
CCCCc1nc2n[nH]c(N)c2c2c1CSC(C)(C)C2	PLK1 kinase inh 70.4 | PLK1 inh conf inactive | TR-FRET interf inactive
COc1cccc(Nc2ncnc3nc[nH]c23)c1	PLK1 kinase inh 84.3 | PLK1 inh conf 70.2 | TR-FRET interf inactive
Cc1ccccc1-c1nc(-c2cccnc2)no1	PLK1 kinase inh 95.7 | PLK1 inh conf inactive | TR-FRET interf inactive
[O-][N+]12CCN(CC1)c1ccccc12	PLK1 kinase inh 77.2 | PLK1 inh conf inactive | TR-FRET interf inactive
O=C(CNc1ccccc1)N/N=C/c1cc([N+](=O)[O-])ccc1N1CCCC1	none
Cc1ccc2c(c1)N(C(=O)NC1CCCCC1)C(C)(C)CC2C (stereo not drawn)	none
CC(=O)N1CCc2cc(C(=O)CN3CCN(c4cccc(Cl)c4)CC3)ccc21	none
CCn1ccc(C(=O)Nc2ccc(Cl)cn2)n1	PLK1 kinase inh 71.2 (no result: PTPN22 inh 2, PTPN22 act) | PLK1 inh conf inactive | TR-FRET interf inactive
CCOC(=O)c1cccc(C(=O)OCC)n1	none
Cn1c(SCc2cccnc2)nnc1-c1c[nH]c2ccccc12	PLK1 kinase inh 74.1 (no result: PTPN22 inh 2, PTPN22 act) | PLK1 inh conf inactive | TR-FRET interf inactive
C=CCNC(=S)NNC(=O)c1cccc2ccccc12	none
CCOC(=O)c1c(C)nc2c(c1-c1cc(OC)c(OC)c(OC)c1)C(=O)c1ccccc1-2	none
COc1ccc(NC(=O)CCNS(=O)(=O)c2ccc3c(c2)CCC(=O)N3)cc1	none
Cc1cccc(Cn2c(N3CCCCC3C)nc3c2c(=O)[nH]c(=O)n3C)c1 (stereo not drawn)	PLK1 kinase inh 83.0 (no result: PTPN22 inh 2, PTPN22 act) | PLK1 inh conf inactive | TR-FRET interf inactive
CCn1c(SC)nnc1-c1c[nH]c2ccccc12	PLK1 kinase inh 77.1 (no result: PTPN22 inh 2, PTPN22 act) | PLK1 inh conf inactive | TR-FRET interf inactive
CCn1c(SCc2ccc(C(=O)OC)o2)nnc1-c1c[nH]c2ccccc12	PLK1 kinase inh 72.7 (no result: PTPN22 inh 2, PTPN22 act) | PLK1 inh conf inactive | TR-FRET interf inactive
Cc1cccc(NC(=S)NN2CCN(C)CC2)c1	none
O=C(CSc1n[nH]c(-c2ccc(Cl)cc2Cl)n1)Nc1ccccn1	PLK1 kinase inh 77.9 | PLK1 inh conf 73.7 | TR-FRET interf inactive
CC(C)OC(=O)C1C2C=CC3(CN(C(C)c4ccc(Br)cc4)C(=O)C13)O2 (stereo not drawn)	PLK1 kinase inh 74.0 (no result: PTPN22 inh 2, PTPN22 act) | PLK1 inh conf inactive | TR-FRET interf inactive
COC(=O)c1ccc(C)c(NS(=O)(=O)c2ccc(OC)cc2)c1	none

Screening results from PubChem BioAssay.
